Measurements from ChEMBL document CHEMBL4261642, “Design, synthesis, and ex vivo evaluation of a selective inhibitor for retinaldehyde dehydrogenase enzymes” (Bioorg Med Chem, 2018).
Blank lines part the entries; values can stand above or below the molecule they belong to. Calls of active or inactive are those of the source. The rule behind the calls is not given here.

Tests used:
[1] = molecular target: T1, Retinal dehydrogenase 2 (Gallus gallus) (UniProt O93344); assay: Inhibition of RALDH2 in living intact choroid isolated from 4 day recovering chick eyes assessed as inhibition of ATRA synthesis at 1 uM after 24 hrs in presence of […]
T1 sequence (whole entry): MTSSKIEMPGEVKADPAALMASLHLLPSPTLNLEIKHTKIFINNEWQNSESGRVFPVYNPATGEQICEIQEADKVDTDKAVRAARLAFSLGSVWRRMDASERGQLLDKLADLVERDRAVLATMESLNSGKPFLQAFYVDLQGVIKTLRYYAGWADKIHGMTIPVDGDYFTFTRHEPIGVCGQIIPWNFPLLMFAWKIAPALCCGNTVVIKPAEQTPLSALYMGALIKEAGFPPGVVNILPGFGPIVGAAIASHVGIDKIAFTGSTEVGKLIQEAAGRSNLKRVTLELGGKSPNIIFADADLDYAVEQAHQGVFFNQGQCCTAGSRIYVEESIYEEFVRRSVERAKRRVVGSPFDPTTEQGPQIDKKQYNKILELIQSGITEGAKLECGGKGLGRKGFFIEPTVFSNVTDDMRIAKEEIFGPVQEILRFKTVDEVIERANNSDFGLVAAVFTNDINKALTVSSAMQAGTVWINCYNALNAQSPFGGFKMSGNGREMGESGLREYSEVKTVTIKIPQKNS

Retinal dehydrogenase 2 = molecular target: T2, Retinal dehydrogenase 2 (Gallus gallus, UniProt O93344); assay: Inhibition of RALDH2 in living intact choroid isolated from 4 day recovering chick eyes assessed as inhibition of ATRA synthesis after 24 hrs in presence of […]
T2 sequence (O93344 whole entry): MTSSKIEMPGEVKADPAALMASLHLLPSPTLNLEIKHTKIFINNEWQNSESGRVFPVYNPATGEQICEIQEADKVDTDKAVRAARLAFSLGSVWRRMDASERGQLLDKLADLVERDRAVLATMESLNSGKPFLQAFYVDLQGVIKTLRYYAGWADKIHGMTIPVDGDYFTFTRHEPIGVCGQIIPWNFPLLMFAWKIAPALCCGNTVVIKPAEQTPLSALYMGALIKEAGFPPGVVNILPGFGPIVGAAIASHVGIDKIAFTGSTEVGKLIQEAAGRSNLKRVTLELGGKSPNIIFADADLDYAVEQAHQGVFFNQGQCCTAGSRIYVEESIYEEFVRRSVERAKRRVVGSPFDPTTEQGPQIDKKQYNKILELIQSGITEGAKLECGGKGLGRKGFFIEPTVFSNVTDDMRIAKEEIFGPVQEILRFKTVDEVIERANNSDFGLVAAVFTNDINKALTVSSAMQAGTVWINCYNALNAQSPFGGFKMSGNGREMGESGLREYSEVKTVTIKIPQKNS

[2] = molecular target: T1, Retinal dehydrogenase 2 (Gallus gallus); assay: Inhibition of RALDH2 in living intact choroid isolated from 4 day recovering chick eyes assessed as inhibition of ATRA synthesis at 0.1 uM after 24 hrs in presence of […]
[3] = molecular target: T1, Retinal dehydrogenase 2 (Gallus gallus); assay: Inhibition of RALDH2 in living intact choroid isolated from 4 day recovering chick eyes assessed as inhibition of ATRA synthesis at 10 uM after 24 hrs in presence of […]
[4] = molecular target: T1, Retinal dehydrogenase 2 (Gallus gallus); assay: Inhibition of RALDH2 in living intact choroid isolated from normal chick eyes assessed as inhibition of ATRA synthesis after 24 hrs in presence of retinaldehyde and NAD+
[5] = molecular target: T3, Aldehyde dehydrogenase, mitochondrial (Homo sapiens, UniProt P05091); assay: Inhibition of N-terminal His6-tagged recombinant human mitochondrial ALDH2 using propionaldehyde as substrate preincubated for 20 mins to 1 hr followed by substrate addition and measured for 5 mins in presence of NADH by spectrophotometric assay; conditions: read-out: IC50
T3 sequence (P05091 whole entry): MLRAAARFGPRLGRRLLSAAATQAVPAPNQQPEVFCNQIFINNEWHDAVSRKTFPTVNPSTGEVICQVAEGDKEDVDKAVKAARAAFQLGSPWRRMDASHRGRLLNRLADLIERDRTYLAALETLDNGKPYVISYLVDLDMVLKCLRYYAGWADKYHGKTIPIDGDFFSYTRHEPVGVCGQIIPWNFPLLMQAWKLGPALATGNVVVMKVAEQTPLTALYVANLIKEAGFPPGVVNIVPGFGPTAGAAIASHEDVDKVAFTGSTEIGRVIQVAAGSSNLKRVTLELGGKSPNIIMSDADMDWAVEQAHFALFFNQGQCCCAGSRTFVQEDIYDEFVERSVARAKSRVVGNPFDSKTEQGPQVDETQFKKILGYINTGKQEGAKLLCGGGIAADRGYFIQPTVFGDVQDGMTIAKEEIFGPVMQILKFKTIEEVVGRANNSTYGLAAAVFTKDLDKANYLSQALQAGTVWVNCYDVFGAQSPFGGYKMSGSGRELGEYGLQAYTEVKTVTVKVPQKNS

[6] = compound: CC1=C(/C=C/C(C)=C/C=C/C(C)=C/C(=O)C(Cl)Cl)C(C)(C)CCC1; assay: Inhibition of N-terminal His6-tagged recombinant chick RALDH2 expressed in Escherichia coli BL21(DE3) cells at 150 nM using RAL as substrate assessed as Vmax at enzyme concentrations of 183 to 365 nM measured after 30 mins in presence of NADH by fluorescence assay; conditions: Gallus gallus
Outline: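 Chick RALDH2 at 46–365 nM pre-incubated 20 min with a fixed 150 nM inhibitor. NADH synthesis then started with 250 μM retinaldehyde and 4 mM NAD+, 30 min at 37°C, read fluorimetrically. Vmax plotted against enzyme concentration.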

[7] = compound: CC1=C(/C=C/C(C)=C/C=C/C(C)=C/C(=O)C(Cl)Cl)C(C)(C)CCC1; assay: (§1) Inhibition of N-terminal His6-tagged recombinant chick RALDH2 expressed in Escherichia coli BL21(DE3) cells at 50 nM using RAL as substrate assessed as Km preincubated for 20 mins followed by substrate addition and measured after 30 mins in presence of NADH by fluorescence assay (reference value: 82.12 +/- 28.41 microM); conditions: Gallus gallus
[8] = compound: CC1=C(/C=C/C(C)=C/C=C/C(C)=C/C(=O)C(Cl)Cl)C(C)(C)CCC1; assay: as §1, with “100” for “50”; conditions: Gallus gallus
[9] = compound: CC1=C(/C=C/C(C)=C/C=C/C(C)=C/C(=O)C(Cl)Cl)C(C)(C)CCC1; assay: as §1, with “150” for “50”; conditions: Gallus gallus
[10] = compound: CC1=C(/C=C/C(C)=C/C=C/C(C)=C/C(=O)C(Cl)Cl)C(C)(C)CCC1; assay: as §1, with “200” for “50”; conditions: Gallus gallus
[11] = compound: CC1=C(/C=C/C(C)=C/C=C/C(C)=C/C(=O)C(Cl)Cl)C(C)(C)CCC1; assay: as §1, with “250” for “50”; conditions: Gallus gallus
[12] = compound: CC1=C(/C=C/C(C)=C/C=C/C(C)=C/C(=O)C(Cl)Cl)C(C)(C)CCC1; assay: as §1, with “Vmax” for “Km”, “1665” for “82.12”, “239.28 pmol/microM/min)” for “28.41 microM)”; conditions: Gallus gallus
[13] = compound: CC1=C(/C=C/C(C)=C/C=C/C(C)=C/C(=O)C(Cl)Cl)C(C)(C)CCC1; assay: as §1, with “100” for “50”, “Vmax” for “Km”, “1665” for “82.12”, “239.28 pmol/microM/min)” for “28.41 microM)”; conditions: Gallus gallus
[14] = compound: CC1=C(/C=C/C(C)=C/C=C/C(C)=C/C(=O)C(Cl)Cl)C(C)(C)CCC1; assay: as §1, with “150” for “50”, “Vmax” for “Km”, “1665” for “82.12”, “239.28 pmol/microM/min)” for “28.41 microM)”; conditions: Gallus gallus
[15] = compound: CC1=C(/C=C/C(C)=C/C=C/C(C)=C/C(=O)C(Cl)Cl)C(C)(C)CCC1; assay: as §1, with “200” for “50”, “Vmax” for “Km”, “1665” for “82.12”, “239.28 pmol/microM/min)” for “28.41 microM)”; conditions: Gallus gallus
[16] = compound: CC1=C(/C=C/C(C)=C/C=C/C(C)=C/C(=O)C(Cl)Cl)C(C)(C)CCC1; assay: as §1, with “250” for “50”, “Vmax” for “Km”, “1665” for “82.12”, “239.28 pmol/microM/min)” for “28.41 microM)”; conditions: Gallus gallus
[17] = compound: CC1=C(/C=C/C(C)=C/C=C/C(C)=C/C(=O)C(Cl)Cl)C(C)(C)CCC1; assay: as §1, with “RALDH1” for “RALDH2”, “100” for “50”, “67.09” for “82.12”, “25.06” for “28.41”; conditions: Gallus gallus
[18] = compound: CC1=C(/C=C/C(C)=C/C=C/C(C)=C/C(=O)C(Cl)Cl)C(C)(C)CCC1; assay: as §1, with “RALDH1” for “RALDH2”, “500” for “50”, “67.09” for “82.12”, “25.06” for “28.41”; conditions: Gallus gallus
[19] = compound: CC1=C(/C=C/C(C)=C/C=C/C(C)=C/C(=O)C(Cl)Cl)C(C)(C)CCC1; assay: as §1, with “RALDH1” for “RALDH2”, “1000” for “50”, “67.09” for “82.12”, “25.06” for “28.41”; conditions: Gallus gallus
[20] = compound: CC1=C(/C=C/C(C)=C/C=C/C(C)=C/C(=O)C(Cl)Cl)C(C)(C)CCC1; assay: as §1, with “RALDH1” for “RALDH2”, “100” for “50”, “Vmax” for “Km”, “54.77” for “82.12”, “7.58 pmol/microM/min)” for “28.41 microM)”; conditions: Gallus gallus
[21] = compound: CC1=C(/C=C/C(C)=C/C=C/C(C)=C/C(=O)C(Cl)Cl)C(C)(C)CCC1; assay: as §1, with “RALDH1” for “RALDH2”, “500” for “50”, “Vmax” for “Km”, “54.77” for “82.12”, “7.58 pmol/microM/min)” for “28.41 microM)”; conditions: Gallus gallus
[22] = compound: CC1=C(/C=C/C(C)=C/C=C/C(C)=C/C(=O)C(Cl)Cl)C(C)(C)CCC1; assay: as §1, with “RALDH1” for “RALDH2”, “1000” for “50”, “Vmax” for “Km”, “54.77” for “82.12”, “7.58 pmol/microM/min)” for “28.41 microM)”; conditions: Gallus gallus

- inhibition [1]: 51%
- EC50 (Retinal dehydrogenase 2): 44.5 nM
- inhibition [2]: 40%
- inhibition [3]: 76%
- inhibition [4]: inactive
- IC50 [5]: 229 nM
Molecule: O=C(NCCCCCCCCNC(=O)C(Cl)Cl)C(Cl)Cl

B1: Retinal dehydrogenase 2 (Gallus gallus), O93344 (protein)
chain: MTSSKIEMPGEVKADPAALMASLHLLPSPTLNLEIKHTKIFINNEWQNSESGRVFPVYNPATGEQICEIQEADKVDTDKAVRAARLAFSLGSVWRRMDASERGQLLDKLADLVERDRAVLATMESLNSGKPFLQAFYVDLQGVIKTLRYYAGWADKIHGMTIPVDGDYFTFTRHEPIGVCGQIIPWNFPLLMFAWKIAPALCCGNTVVIKPAEQTPLSALYMGALIKEAGFPPGVVNILPGFGPIVGAAIASHVGIDKIAFTGSTEVGKLIQEAAGRSNLKRVTLELGGKSPNIIFADADLDYAVEQAHQGVFFNQGQCCTAGSRIYVEESIYEEFVRRSVERAKRRVVGSPFDPTTEQGPQIDKKQYNKILELIQSGITEGAKLECGGKGLGRKGFFIEPTVFSNVTDDMRIAKEEIFGPVQEILRFKTVDEVIERANNSDFGLVAAVFTNDINKALTVSSAMQAGTVWINCYNALNAQSPFGGFKMSGNGREMGESGLREYSEVKTVTIKIPQKNS
- Vmax [6]: 0.5 to 3.01 µM/min
- Km [7]: 80.7 µM
- Km [8]: 47.2 µM
- Km [9]: 22.7 µM
- Km [10]: 18.3 µM
- Km [11]: 14.9 µM
- Vmax [12]: 1560 pmol/µM/min
- Vmax [13]: 1150 pmol/µM/min
- Vmax [14]: 867 pmol/µM/min
- Vmax [15]: 666 pmol/µM/min
- Vmax [16]: 503 pmol/µM/min

B2: Aldehyde dehydrogenase 1A1 (Gallus gallus), P27463 (protein)
chain: MKKQGSPSNPAPVLPALPEPLKDLKIKYTKIFINNEWHDSVSGKKFEVFNPANEEKICEVAEGDKADIDKAVKAARKAFELGSPWRTMDASERGRLLNKLADLVERDRLTLATMEAIDGGKLFSTAYLMDLGACIKTIRYCAGWADKIHGRTVPMDGNFFTFTRHEPVGVCGQIIPWNFPLVMFIWKIAPALCCGNTVVVKPAEQTPLSALYMGSLIKEAGFPPGVVNIVPGFGPTAGAAISHHMDIDKVSFTGSTEVGKLIKEAAGKTNLKRVTLELGGKSPNIIFADADLDEAAEFAHIGLFYHQGQCCIAGSRIFVEEPIYDEFVRRSIERAKKYTLGDPLLPGVQQGPQIDKEQFQKILDLIESGKKEGAKLECGGGPWGNKGYFIQPTVFSNVTDDMRIAKEEIFGPVQQIMKFKTIDEVIKRANNTTYGLAAAVFTKDIDKALTFASALQAGTVWVNCYSAFSAQCPFGGFKMSGNGRELGEYGLQEYTEVKTVTIKIPQKNS
- Km [17]: 62.2 µM
- Km [18]: 32.9 µM
- Km [19]: 22.8 µM
- Vmax [20]: 50.1 pmol/µM/min
- Vmax [21]: 33.8 pmol/µM/min
- Vmax [22]: 25.7 pmol/µM/min
